From PubChem BioAssay
Records with an inconclusive call do not appear. The source made the active and inactive calls.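 Rule for the calls, unless noted: active = RAM network inhibition above 8.4% in each of two replicates, 3 SD over the compound average; inconclusive = above 8.4% inhibition in only one replicate; inactive = 8.4% inhibition or less in each replicate.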

Tests used:
[1] = OD615 S. cerevisiae growth inhibition, permissive medium, pilot counter-assay, permissive growth control for S. cerevisiae lifespan shortening project (AID 705;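 active = growth inhibition above 25% in both replicates, a cutoff set 3 SD above the mean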); conditions: OD615, 24 h, at 10 µM, hits give high values
In short: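 Material: engineered DeaD yeast; Compound: one dose 10 µM, DMSO 0.25% final; Detection: absorbance (optical density) at 615 nm; Buffer or medium: permissive raffinose/galactose medium; Timing: 24 h exposure, 30 °C.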

[2] = Restrictive medium S. cerevisiae growth inhibition, OD615, pilot screen of yeast lifespan reduction project, restrictive growth control (AID 706;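 active = growth inhibition above a set limit, 3 SD over mean compound inhibition, in both replicates, cut at about 43% in these data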;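 note: modified DeaD lifespan yeast strain shifted to restrictive glucose medium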); conditions: OD615, 48 h, at 10 µM, hits give high values
In short: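 Buffer or medium: restrictive glucose medium (CSMM-D); test system: modified S. cerevisiae; doses: single dose of 10 µM compound final, 0.25% DMSO; schedule: 48 h compound exposure at 30 °C; detection: absorbance (optical density) measured at 615 nm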

[3] = viability gain of MRP-1-high H69AR cells under doxorubicin, pilot screen, MRP-1 activator project, CellTiter-Glo, duplicate (AID 807;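 active = viability increase at or above a cutoff of the median across tested compounds plus 3 SD, cut at about 8.5% in these data, passing the limit was not always enough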;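 note: compound pretreatment 18-22 h then 72 h combined with doxorubicin; 0% = doxorubicin alone and 100% = vehicle without doxorubicin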); conditions: H69AR viability with doxorubicin, CellTiter-Glo luminescence; at 10 µM; hits give high values
[4] = growth suppression of beta-catenin knockout HCT116, pilot screen, human colon tumor cells (AID 823;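 active = cell viability at or below a set limit in both duplicate runs, the limit being the all-compound median minus 4 SD, cut at about 23% in these data, passing the limit was not always enough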;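 note: 0% = wells killed by 20 µM Hyamine and 100% = untreated DMSO cell wells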); conditions: CellTiter-Glo, 60 h, at 10 µM, hits give low values
[5] = growth suppression of PTEN-deleted HCT116, pilot screen, cell-based, HCT116 clonal line, CellTiter-Glo (AID 824;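 active = viability at or below 27.92% in each of two runs, the all-compound median minus 4 SD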;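 note: 0% = 20 µM Hyamine control and 100% = vehicle cell control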); conditions: 60 h, at 10 µM, hits give low values
[6] = inhibitors of the yeast RAM network, pilot screen, dse1pr::URA3 reporter, 5-FOA selection (AID 869;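 active = inhibition over a set limit, the all-compound mean plus 3 SD, in both replicate runs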;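 note: 0% = DMSO wells with no growth and 100% = 10 µM 1-NA-PP1 with full growth; RAM network block rescues cells from 5-FOA so hits raise OD615 growth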); conditions: S. cerevisiae dse1pr::URA3 5-FOA growth, OD615, 2 d; at 10 µM; hits give high values; strain carries analog-sensitive mutant Cbk1 kinase
[7] = RAM signaling pathway blockade in yeast – S. cerevisiae, Pdr1DBD-CYC8 efflux-inhibited sensitized strain, primary screen (AID 1298);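 note: 0% = DMSO untreated cells without growth and 100% = 10 µM 1-NA-PP1 full growth; higher means more yeast growth rescued from 5-FOA killing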; conditions: S. cerevisiae cbk1-as DSE1-URA3 strain, 5-FOA growth OD615, 2 d; at 50 µM; hits give high values

CCOc1ccc(N(CC(=O)NCc2cccs2)S(=O)(=O)c2c(C)noc2C)cc1
inactive: growth inhibition [1] -17.4% | growth inhibition [2] -7.87% | viability increase [3] -2.25% | viability [4] 95.1% | viability [5] 94.7% | inhibition [6] 1.49% | RAM network inhibition [7] 6.62%

COc1ccccc1N1CCN(c2nc(N)c(C#N)c(CC#N)c2C#N)CC1
inactive: growth inhibition [1] -1.4% | growth inhibition [2] -0.44% | viability increase [3] 2.45% | viability [4] 96.7% | viability [5] 86.3% | inhibition [6] 1.54% | RAM network inhibition [7] 3.57%

Cc1n[nH]c(C)c1S(=O)(=O)N(CC(=O)N1CCc2ccccc21)c1ccc(C(C)C)cc1
inactive: growth inhibition [1] -9.99% | growth inhibition [2] 9.17% | viability increase [3] -7.59% | viability [4] 89.6% | viability [5] 83.3% | inhibition [6] 1.94% | RAM network inhibition [7] 8.57%

OCCCc1nc2n(n1)C(c1ccccc1)C=C(c1ccccc1)N2 (stereo not drawn)
inactive: growth inhibition [1] -7.07% | growth inhibition [2] 1.69% | viability increase [3] -2.67% | viability [4] 97.1% | viability [5] 89.1% | inhibition [6] 0.59% | RAM network inhibition [7] 0.53%

FC(F)Sc1ccc(Nc2ncnc3nc[nH]c23)cc1
active: growth inhibition [2] 57.8%
inactive: growth inhibition [1] 16.9% | viability increase [3] -1.54% | viability [4] 92.8% | viability [5] 90.5% | inhibition [6] 1.23% | RAM network inhibition [7] 4.41%

O=C(c1ccccc1)n1nc(-c2ccccc2)nc1NCc1ccco1
inactive: growth inhibition [1] -15.5% | growth inhibition [2] -17% | viability increase [3] 0.43% | viability [4] 96.7% | viability [5] 98.1% | inhibition [6] 2.25% | RAM network inhibition [7] 6.58%

Cc1noc(C)c1S(=O)(=O)N1CCC(C(=O)N2CCC(N3CCCCC3)CC2)CC1
inactive: growth inhibition [1] -7.79% | growth inhibition [2] 2.65% | viability increase [3] 0.18% | viability [4] 101% | viability [5] 102% | inhibition [6] 1.78% | RAM network inhibition [7] -0.93%

COc1cc(-c2nc(-c3cccc(C)c3)no2)cc(OC)c1OC
inactive: growth inhibition [1] -5.34% | growth inhibition [2] -14.7% | viability increase [3] 0.46% | viability [4] 81.3% | viability [5] 81% | inhibition [6] 2.26% | RAM network inhibition [7] 9.46%

CCOC(=O)Cn1c(=O)oc2cc(S(=O)(=O)N3CCCc4ccccc43)ccc21
inactive: growth inhibition [1] -8.26% | growth inhibition [2] -5.77% | viability increase [3] -1.08% | viability [4] 88.2% | viability [5] 96% | inhibition [6] 2.77% | RAM network inhibition [7] 6.73%

O=[n+]1c2c(n([O-])c3c1CCCC3)CCCCC2
inactive: growth inhibition [1] -3.03% | growth inhibition [2] -9.11% | viability increase [3] 0.93% | viability [4] 102% | viability [5] 99.5% | inhibition [6] 0.345% | RAM network inhibition [7] -0.51%

Cn1c2c(c(=O)n(C)c1=O)C1c3ccccc3OCC1C(C)(C)O2 (stereo not drawn)
inactive: growth inhibition [1] -15.4% | growth inhibition [2] -19.5% | viability increase [3] -2.46% | viability [4] 98.7% | viability [5] 96.1% | inhibition [6] -0.05% | RAM network inhibition [7] 0.68%

Cc1ccc(Cn2ccc(NC(=O)c3cc(C(C)C)on3)n2)cc1
inactive: growth inhibition [1] -13.5% | growth inhibition [2] 5.14% | viability increase [3] 0.94% | viability [4] 97.1% | viability [5] 95.1% | inhibition [6] 1.97% | RAM network inhibition [7] 4.18%

Cc1ccccc1-n1nc(C(=O)O)c(C)c(C#N)c1=O
inactive: growth inhibition [1] -3.86% | growth inhibition [2] -6.29% | viability increase [3] -0.28% | viability [4] 97.8% | viability [5] 98.6% | inhibition [6] 2.41% | RAM network inhibition [7] 3.52%

O=C(Nc1nc(-c2ccccc2)cs1)c1cccs1
inactive: growth inhibition [1] -5.78% | growth inhibition [2] -1.27% | viability increase [3] -1.21% | viability [4] 66.3% | viability [5] 72.8% | inhibition [6] -0.845% | RAM network inhibition [7] 2.45%
